ChEMBL document CHEMBL3244308, “Potential antitumor agents. 22. Latentiated congeners of the 4'-(9-acridinylamino)methanesulfonanilides” (J Med Chem, 1977)

Tests used:
[1] = system: L1210; assay: Antitumor activity against mouse L1210 cells subcutaneously xenografted in ip dosed C3H/DBA2 F1 hybrid mouse assessed as increase in host lifespan administered daily for 5 days starting 24 hrs post-tumor implantation; type: functional
How it was run: (§1)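 10⁵ L1210 cells implanted sc above the right axilla into 18.5-22.5-g C3H/DBA2 F1 mice. Daily ip dosing for 5 days from 24 h after implant, as water-soluble salts or as homogenized suspensions in aqueous methylcellulose. Groups of six mice. Increase in life span (T/C% − 100) at the optimum dose (maximal life-span increase, mg/kg/day); 50-day survivors counted.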

[2] = system: Mus musculus; assay: Toxicity in ip dosed mouse assessed as optimum dose that providing maximum increase in life span administered qd for 1 to 5 days; type: organism-based; conditions: in vivo
How it was run: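 Mice were C3H/DBA2 F1 hybrids weighing 18.5-22.5 g. L1210 cells (10^5) were implanted ip or sc above the right axilla. Daily ip treatment began 24 h later and continued for 5 days (dq 1-5), given in water or as a homogenized suspension in aqueous methylcellulose. The optimum dose (mg/kg/day) is the one giving maximum life-span increase (T/C% - 100). Groups were six mice; 50-day survivors were counted.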

[3] = Lipophilic-hydrophilic balance, Rm of the compound by reversed-phase partition chromatography; type: physicochemical
[4] = system: L1210; assay: Antitumor activity against mouse L1210 cells intraperitoneally xenografted in ip dosed C3H/DBA2 F1 hybrid mouse assessed as increase in host lifespan administered daily for 5 days starting 24 hrs post-tumor implantation; type: functional
How it was run: as §1, with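 “ip” for “sc above the right axilla”, “treatment” for “dosing”, “salts (methanesulfonate or hydrochloride)” for “salts”, “Read-out is increase” for “Increase”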

[5] = Half life of the compound in 0.1 M mercaptoethanol buffer at pH 7.4 at 37 degC by thiolytic assay; type: physicochemical
[6] = system: Blood; assay: Stability in mouse blood assessed as 4'-(9-acridinylamino)methanesulfonanilide release at 37 degC; type: ADME, tissue-based

Q: For CCC(=O)N(c1ccc(Nc2c3ccccc3nc3cc([N+](=O)[O-])ccc23)cc1)S(C)(=O)=O, which ILS [1] is on record?
A: Its ILS is 57%.

Q: And the Activity [2]?
A: Its Activity is 50 mg/kg.

Q: What about the Rm [3] of the same compound?
A: Its Rm is 0.13.

Q: And the ILS [4]?
A: The ILS was 162%.

Q: Which ILS [1] does the source give for CCCCCCCC(=O)N(c1ccc(Nc2c3ccccc3nc3cc([N+](=O)[O-])ccc23)cc1)S(C)(=O)=O here?
A: The ILS was 47%.

Q: What about the Activity [2] of the same compound?
A: The Activity was 10 mg/kg.

Q: And the Rm [3]?
A: Its Rm is 0.61.

Q: And the ILS [4]?
A: The ILS was 62%.

Q: What does the source list for CN(C)/N=N/c1ccc2c(Nc3ccc(NS(C)(=O)=O)cc3)c3ccccc3nc2c1.Cl?
A: ILS [1]: 38%; Activity [2]: 8 mg/kg; Rm [3]: 0.22; ILS [4]: 110%

Q: For CC(=O)N(c1ccc(Nc2c3ccccc3nc3cc([N+](=O)[O-])ccc23)cc1)S(C)(=O)=O, which ILS [1] is on record?
A: The ILS was 61%.

Q: And the Activity [2]?
A: The Activity was 50 mg/kg.

Q: And the Rm [3]?
A: The Rm was -0.08.

Q: And the ILS [4]?
A: Its ILS is 138%.

Q: Which ILS [1] does the source give for Br.CCCCCCCCCCC(=O)N(c1ccc(Nc2c3ccccc3nc3cc(NC(C)=O)ccc23)cc1)S(C)(=O)=O here?
A: The ILS was 39%.

Q: What about the Activity [2] of the same compound?
A: The Activity was 30 mg/kg.

Q: And the Rm [3]?
A: Its Rm is 0.79.

Q: And the ILS [4]?
A: The ILS was 64%.

Q: Which results are given for CS(=O)(=O)Nc1ccc(Nc2c3ccccc3nc3cc(N=[N+]=[N-])ccc23)cc1.Cl?
A: ILS [1]: 64%; Activity [2]: 16 mg/kg; Rm [3]: -0.02; ILS [4]: 216%

Q: Which results are given for CC(=O)Nc1ccc2c(Nc3ccc(N(C(=O)C(C)C)S(C)(=O)=O)cc3)c3ccccc3nc2c1.Cl?
A: ILS [1]: 57%; Activity [2]: 50 mg/kg; Rm [3]: 0.29; ILS [4]: 93%

Q: Which ILS [1] does the source give for CCCCCCCCC(=O)N(c1ccc(Nc2c3ccccc3nc3cc([N+](=O)[O-])ccc23)cc1)S(C)(=O)=O here?
A: Its ILS is 61%.

Q: And the Activity [2]?
A: The Activity was 75 mg/kg.

Q: And the Rm [3]?
A: Its Rm is 0.71.

Q: What about the ILS [4] of the same compound?
A: Its ILS is 144%.

Q: Which ILS [1] does the source give for COC(=O)N(c1ccc(Nc2c3ccccc3nc3ccccc23)cc1)S(C)(=O)=O.Cl here?
A: The ILS was 36%.

Q: And the Activity [2]?
A: The Activity was 250 mg/kg.

Q: And the Rm [3]?
A: The Rm was 0.07.

Q: And the ILS [4]?
A: Its ILS is 67%.

Q: Which results are given for CCCCCCCCCCCCCCCCCC(=O)N(c1ccc(Nc2c3ccccc3nc3cc(NC(C)=O)ccc23)cc1)S(C)(=O)=O?
A: ILS [1]: 39%; Activity [2]: 450 mg/kg; Rm [3]: 0.87; ILS [4]: 68%

Q: What does the source list for CC(=O)N(c1ccc(Nc2c3ccccc3nc3ccccc23)cc1)S(C)(=O)=O.Cl?
A: half-life [5]: 6.6 h; Stability [6]: Unstable; ILS [1]: 68%; Activity [2]: 160 mg/kg; Rm [3]: -0.14; ILS [4]: 109%

Q: What does the source list for Br.CCCCCCC(=O)N(c1ccc(Nc2c3ccccc3nc3cc(NC(C)=O)ccc23)cc1)S(C)(=O)=O?
A: ILS [1]: 47%; Activity [2]: 14 mg/kg; Rm [3]: 0.63; ILS [4]: 71%

Q: For CCCN(C)/N=N/c1ccc2c(Nc3ccc(NS(C)(=O)=O)cc3OC)c3ccccc3nc2c1.CS(=O)(=O)O, which ILS [1] is on record?
A: The ILS was 59%.

Q: What about the Activity [2] of the same compound?
A: Its Activity is 15 mg/kg.

Q: And the Rm [3]?
A: The Rm was 0.65.

Q: And the ILS [4]?
A: The ILS was 100%.

Q: For CC(=O)Nc1ccc2c(Nc3ccc(NS(C)(=O)=O)cc3)c3ccccc3nc2c1, which ILS [1] is on record?
A: Its ILS is 33%.

Q: And the Activity [2]?
A: The Activity was 13 mg/kg.

Q: And the Rm [3]?
A: The Rm was -0.12.

Q: And the ILS [4]?
A: The ILS was 114%.

Q: For CS(=O)(=O)Nc1ccc(Nc2c3ccccc3nc3ccccc23)cc1, which ILS [1] is on record?
A: The ILS was 28%.

Q: What about the Activity [2] of the same compound?
A: The Activity was 45 mg/kg.

Q: What about the Rm [3] of the same compound?
A: Its Rm is 0.

Q: What about the ILS [4] of the same compound?
A: The ILS was 107%.

Q: What does the source list for CCCCC(=O)N(c1ccc(Nc2c3ccccc3nc3cc([N+](=O)[O-])ccc23)cc1)S(C)(=O)=O?
A: ILS [1]: 57%; Activity [2]: 26 mg/kg; Rm [3]: 0.32; ILS [4]: 91%

Q: Which ILS [1] does the source give for CCCC(=O)N(c1ccc(Nc2c3ccc([N+](=O)[O-])cc3nc3c(C)cccc23)cc1)S(C)(=O)=O here?
A: Its ILS is 31%.

Q: And the Activity [2]?
A: Its Activity is 50 mg/kg.

Q: And the Rm [3]?
A: The Rm was 0.31.

Q: And the ILS [4]?
A: The ILS was 71%.

Q: What does the source list for CCCCC(=O)N(c1ccc(Nc2c3ccccc3nc3cc(NC(C)=O)ccc23)cc1)S(C)(=O)=O.Cl?
A: ILS [1]: 63%; Activity [2]: 80 mg/kg; Rm [3]: 0.36; ILS [4]: 89%

Q: Which results are given for CCCCCC(=O)N(c1ccc(Nc2c3ccccc3nc3cc([N+](=O)[O-])ccc23)cc1)S(C)(=O)=O?
A: ILS [1]: 39%; Activity [2]: 5 mg/kg; Rm [3]: 0.41; ILS [4]: 57%

Q: Which ILS [1] does the source give for Br.CCCCCCC(=O)N(c1ccc(Nc2c3ccccc3nc3ccccc23)cc1)S(C)(=O)=O here?
A: The ILS was 27%.

Q: And the Activity [2]?
A: The Activity was 150 mg/kg.

Q: And the Rm [3]?
A: Its Rm is 0.54.

Q: And the ILS [4]?
A: Its ILS is 61%.

Q: Which results are given for COc1cc(NS(C)(=O)=O)ccc1Nc1c2ccccc2nc2ccccc12 [AMSACRINE]?
A: ILS [1]: 27%; Activity [2]: 6.7 mg/kg; Rm [3]: 0.18; ILS [4]: 114%

Q: Which results are given for Cc1cccc2c(Nc3ccc(NS(C)(=O)=O)cc3)c3ccc([N+](=O)[O-])cc3nc12?
A: ILS [1]: 98%; Activity [2]: 100 mg/kg; Rm [3]: -0.01; ILS [4]: 113%

Q: Which results are given for CC(=O)Nc1ccc2c(Nc3ccc(N(C(C)=O)S(C)(=O)=O)cc3)c3ccccc3nc2c1.Cl?
A: ILS [1]: 43%; Activity [2]: 28 mg/kg; Rm [3]: -0.19; ILS [4]: 118%

Q: For CCCCC(=O)N(c1ccc(Nc2c3ccccc3nc3ccccc23)cc1)S(C)(=O)=O.Cl, which ILS [1] is on record?
A: The ILS was 28%.

Q: What about the Activity [2] of the same compound?
A: The Activity was 400 mg/kg.

Q: What about the Rm [3] of the same compound?
A: The Rm was 0.34.

Q: What about the ILS [4] of the same compound?
A: Its ILS is 68%.

Q: Which results are given for CCCN(C)/N=N/c1ccc2c(Nc3ccc(NS(C)(=O)=O)cc3)c3ccccc3nc2c1.CS(=O)(=O)O?
A: ILS [1]: 27%; Activity [2]: 15 mg/kg; Rm [3]: 0.47; ILS [4]: 98%

Q: For CCC(=O)N(c1ccc(Nc2c3ccccc3nc3ccccc23)cc1)S(C)(=O)=O.Cl, which ILS [1] is on record?
A: The ILS was 56%.

Q: What about the Activity [2] of the same compound?
A: The Activity was 300 mg/kg.

Q: What about the Rm [3] of the same compound?
A: The Rm was 0.07.

Q: And the ILS [4]?
A: The ILS was 88%.

Q: Which ILS [1] does the source give for CC(=O)N(c1ccc(Nc2c3ccc([N+](=O)[O-])cc3nc3c(C)cccc23)cc1)S(C)(=O)=O here?
A: The ILS was 188%.

Q: And the Activity [2]?
A: Its Activity is 200 mg/kg.

Q: And the Rm [3]?
A: The Rm was -0.03.

Q: And the ILS [4]?
A: The ILS was 217%.

Q: Which results are given for CCC(=O)N(c1ccc(Nc2c3ccccc3nc3cc(NC(C)=O)ccc23)cc1)S(C)(=O)=O.Cl?
A: ILS [1]: 88%; Activity [2]: 40 mg/kg; Rm [3]: 0; ILS [4]: 135%
